# Experimental data from ChEMBL document CHEMBL1145830, “Design, synthesis, and evaluation of psorospermin/quinobenzoxazine hybrids as structurally novel antitumor agents” (J Med Chem, 2003).
# Assays:
# RPMI-8226 [1] = assay: Inhibitory concentration against 8226 myeloma cancer cell line; format: functional, cell-based; conditions: Homo sapiens
# How it was run: (§1)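 MTT growth assay: exponentially growing cells, (1-2) × 10^3 per well in 0.1 mL medium, were seeded on day 0 and cultured per supplier instructions. On day 1 an equal volume of medium carrying graded compound concentrations was added. On day 4 cultures received MTT (1 mg/mL in Dulbecco's PBS) for 4 h at 37 °C.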
# RPMI-8226 [2] = assay: Inhibitory concentration against 8226/Dox40 (Dox-Re) cancer cell line; format: functional, cell-based; conditions: Homo sapiens; how it was run: as §1
# DU-145 = assay: Inhibitory concentration against DU145 prostate cancer cell line; format: functional, cell-based; conditions: Homo sapiens; how it was run: as §1
# Granta = assay: Inhibitory concentration against Granta lymphoma cancer cell line; format: functional, cell-based; conditions: Homo sapiens; how it was run: as §1
# HT-29 = assay: Inhibitory concentration against HT-29 colon cancer cell line; format: functional, cell-based; conditions: Homo sapiens; how it was run: as §1
# HeLa = assay: Inhibitory concentration against Hela cervix cancer cell line; format: functional, cell-based; conditions: Homo sapiens; how it was run: as §1
# MCF7 = assay: Inhibitory concentration against MCF-7 breast cancer cell line; format: functional, cell-based; conditions: Homo sapiens; how it was run: as §1
# MIA PaCa-2 = assay: Inhibitory concentration against MIA PaCa pancreas cancer cell line; format: functional, cell-based; conditions: Homo sapiens; how it was run: as §1
# U-937 = assay: Inhibitory concentration against U937 lymphoma cancer cell line; format: functional, cell-based; conditions: Homo sapiens; how it was run: as §1
# NCI-H522 (human) = assay: Inhibitory concentration against H522 (NSCLS) cancer cell line
Compound,IC50 (RPMI-8226 [1]),IC50 (RPMI-8226 [2]),IC50 (DU-145),IC50 (Granta),IC50 (HT-29),IC50 (HeLa),IC50 (MCF7),IC50 (MIA PaCa-2),IC50 (U-937),IC50 (NCI-H522 (human))
N[C@H]1CCN(c2c(F)cc3c(=O)c(C(=O)O)cn4c3c2Oc2ccccc2-4)C1,270 nM,270 nM,470 nM,90 nM,450 nM,800 nM,660 nM,420 nM,310 nM,300 nM
C[C@]1([C@H]2Cc3ccc4c(c3O2)-n2cc(C(=O)O)c(=O)c3cc(F)c(N5CC[C@H](N)C5)c(c32)O4)CO1,90 nM,50 nM,80 nM,4 nM,140 nM,290 nM,240 nM,90 nM,30 nM,70 nM
C[C@@](O)(CCl)[C@H]1Cc2ccc3c(c2O1)-n1cc(C(=O)O)c(=O)c2cc(F)c(N4CC[C@H](N)C4)c(c21)O3,50 nM,30 nM,30 nM,2 nM,90 nM,130 nM,80 nM,40 nM,20 nM,20 nM
COc1cc2c(c3oc4c(O)cccc4c(=O)c13)C[C@H]([C@@]1(C)CO1)O2 [PSOROSPERMIN],290 nM,230 nM,210 nM,40 nM,1110 nM,1460 nM,570 nM,380 nM,270 nM,770 nM
